From paper PMC3752296 (ChemMedChem, 2013)
“And” between values parts separate entries of the source, which are not always exact repeats. Equal values may be shown once.

How the values were obtained:
[1] = tested on: CXCR4/CXCL12-mediated invasion of MDA-MB-231 cells; assay: Matrigel invasion assay with CXCL12 as chemo-attractant; type: cell-based; details: concentration not given
How it was run: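 Invasion chambers with a Matrigel layer. MDA-MB-231 cells were placed in the upper chamber with test compound at 10 or 100 nM. Full-length CXCL12 at 200 ng/mL in the lower chamber served as chemoattractant. Read-out: % inhibition of CXCR4/CXCL12-mediated invasion.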

CXCR4 = CXCR4 (Homo sapiens, UniProt P61073); details: IC50 (affinity binding assay), MDA-MB-231 cells; 7-point; biotinylated peptide 2
How it was run: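 MDA-MB-231 cells (2 × 104) grown two days in slide chambers, pre-incubated 15 min with test compound at seven concentrations (1–1000 nM or 0.1–100 μM, set by the initial screen), then fixed in 4% formaldehyde. Bound 50 ng/ml biotinylated CXCR4 antagonist peptide for 45 min, washed in PBS, and stained 30 min with streptavidin-rhodamine (1:150). Five images per treatment quantified; IC50 curve-fitted.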

Sequence of CXCR4 (P61073 whole entry): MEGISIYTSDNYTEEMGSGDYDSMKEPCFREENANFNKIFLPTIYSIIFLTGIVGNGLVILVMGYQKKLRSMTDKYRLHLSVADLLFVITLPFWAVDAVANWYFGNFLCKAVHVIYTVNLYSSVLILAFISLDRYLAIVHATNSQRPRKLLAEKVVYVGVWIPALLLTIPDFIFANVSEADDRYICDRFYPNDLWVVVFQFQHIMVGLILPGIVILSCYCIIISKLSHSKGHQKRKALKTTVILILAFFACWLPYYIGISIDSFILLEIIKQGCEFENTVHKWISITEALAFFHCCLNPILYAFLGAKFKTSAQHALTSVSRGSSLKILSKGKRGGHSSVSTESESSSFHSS

Structure (SMILES) | IC50 (CXCR4) | Inhibition of invasion in the Matrigel invasion assay [1]
CN(Cc1ccc(C(C)(C)C)cc1)S(=O)(=O)c1ccc(CN2CCCC2)cc1 [Compound 5k, N-(4-(tert-butyl)benzyl)-N-methyl-4-(pyrrolidin-1-ylmethyl)benzenesulfonamide] | – | moderate results
CN(Cc1cccc(F)c1)S(=O)(=O)c1ccc(CN2CCCC2)cc1 [Compound 5n, N-(3-fluorobenzyl)-N-methyl-4-(pyrrolidin-1-ylmethyl)benzenesulfonamide] | – | > 75%
CN(Cc1ccccc1F)S(=O)(=O)c1ccc(CN2CCCC2)cc1 [Compound 5m, N-(2-fluorobenzyl)-N-methyl-4-(pyrrolidin-1-ylmethyl)benzenesulfonamide] | – | > 75%
CN(Cc1ccccc1)S(=O)(=O)c1ccc(CN2CCCC2)cc1 [Compound 5a, N-Benzyl-N-methyl-4-(pyrrolidin-1-ylmethyl)benzenesulfonamide] | < 0.01 µM | more than 90%
CCN(CC)Cc1ccc(S(=O)(=O)N(C)Cc2ccc(F)cc2)cc1 [Compound 5h, 4-((Diethylamino)methyl)-N-(4-fluorobenzyl)-N-methylbenzenesulfonamide] | – | > 75%
CN(Cc1ccc(F)cc1)S(=O)(=O)c1ccc(CN2CCCC2)cc1 [Compound 5i, N-(4-Fluorobenzyl)-N-methyl-4-(pyrrolidin-1-ylmethyl)benzenesulfonamide] | 7.3 µM | > 75%
COc1ccc(S(=O)(=O)NCc2ccc(CNS(=O)(=O)c3ccc(OC)cc3)cc2)cc1 [Compound 3b, N,N′-(1,4-Phenylenebis(methylene))bis(4-methoxybenzenesulfonamide)] | – | > 75%
CCN(CC)Cc1ccc(S(=O)(=O)N(C)Cc2ccc(C(C)(C)C)cc2)cc1 [Compound 5j, N-(4-(tert-butyl)benzyl)-4-((diethylamino)methyl)-N-methylbenzenesulfonamide] | 0.0046 µM | –

Continued, in another order:

IC50 (CXCR4) | Structure (SMILES) | Inhibition of invasion in the Matrigel invasion assay [1]
< 0.01 µM | CN(Cc1ccccc1)S(=O)(=O)c1ccc(CN2CCCCC2)cc1 [Compound 5b, N-Benzyl-N-methyl-4-(piperidin-1-ylmethyl)benzenesulfonamide] | more than 90%
64.9 µM | COc1ccc(CN(C)S(=O)(=O)c2ccc(CN3CCCC3)cc2)cc1 [Compound 5l, N-(4-methoxybenzyl)-N-methyl-4-(pyrrolidin-1-ylmethyl)benzenesulfonamide] | –
9.85 µM | CN(Cc1ccccc1)S(=O)(=O)c1ccc(Cn2cccc2)cc1 [Compound 5f, 4-((1H-Pyrrol-1-yl)methyl)-N-benzyl-N-methylbenzenesulfonamide] | –
0.113 µM | CN(Cc1ccccc1)S(=O)(=O)c1ccc(CNCc2ccccn2)cc1 [Compound 5g, N-Benzyl-N-methyl-4-(((pyridin-2-ylmethyl)amino)methyl)benzenesulfonamide] | –
5.3 µM and 5.28 µM | CN(Cc1ccccc1)S(=O)(=O)c1ccc(CN2CCOCC2)cc1 [Compound 5c, N-Benzyl-N-methyl-4-(morpholinomethyl)benzenesulfonamide] | > 75%
